Experimental data reported in ChEMBL document CHEMBL3797125, “Discovery of GluN2A-Selective NMDA Receptor Positive Allosteric Modulators (PAMs): Tuning Deactivation Kinetics via Structure-Based Design” (J Med Chem, 2016).
Active and inactive are the calls of the source. The calls are words filed in the database; no cut-off is given here.

Tests used:
human MDR1 (P-gp) = assay: Efflux ratio of permeability from basolateral to apical over apical to basolateral side in MDCK cells expressing human MDR1; format: ADME, cell-based, Canis lupus familiaris; settings: dog
Glutamate receptor 2 [1] = molecular target: T1, Glutamate receptor 2 (Homo sapiens, UniProt P42262); assay: Positive allosteric modulation of human GluA2 AMPAR flop isomer expressed in Dox-inducible cells at 125 uM measured every 5 mins by BD calcium indicator dye based-fluorescence analysis in presence of glutamate; format: cell-based
T1 sequence (P42262 whole entry): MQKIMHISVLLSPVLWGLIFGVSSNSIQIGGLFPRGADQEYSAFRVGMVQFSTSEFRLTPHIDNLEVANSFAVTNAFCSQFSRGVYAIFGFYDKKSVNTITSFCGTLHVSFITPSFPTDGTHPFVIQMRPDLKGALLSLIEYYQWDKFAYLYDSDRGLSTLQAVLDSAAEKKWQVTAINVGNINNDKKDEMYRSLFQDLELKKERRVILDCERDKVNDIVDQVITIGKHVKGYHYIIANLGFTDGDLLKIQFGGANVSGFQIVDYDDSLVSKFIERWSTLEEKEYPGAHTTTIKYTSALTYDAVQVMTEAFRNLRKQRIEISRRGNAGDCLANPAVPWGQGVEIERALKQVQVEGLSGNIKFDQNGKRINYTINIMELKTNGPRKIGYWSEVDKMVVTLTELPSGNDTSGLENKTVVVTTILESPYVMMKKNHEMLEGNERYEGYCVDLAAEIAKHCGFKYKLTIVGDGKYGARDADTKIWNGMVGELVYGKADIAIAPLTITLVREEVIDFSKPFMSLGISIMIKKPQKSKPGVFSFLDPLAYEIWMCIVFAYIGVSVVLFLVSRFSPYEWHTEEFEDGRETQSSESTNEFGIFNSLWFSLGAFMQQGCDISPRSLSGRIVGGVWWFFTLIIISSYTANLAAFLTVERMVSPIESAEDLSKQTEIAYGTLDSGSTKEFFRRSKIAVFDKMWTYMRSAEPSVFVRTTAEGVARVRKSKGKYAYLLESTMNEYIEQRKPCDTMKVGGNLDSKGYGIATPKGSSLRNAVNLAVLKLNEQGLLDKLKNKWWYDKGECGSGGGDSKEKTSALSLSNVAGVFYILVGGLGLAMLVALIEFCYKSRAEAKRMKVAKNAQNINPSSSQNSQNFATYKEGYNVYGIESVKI

Homo sapiens [2] = species on record: Homo sapiens; assay: Selectivity ratio of EC50 for human GluA2 AMPAR flop isomer to EC50 for GluN1/GluN2A NMDAR (unknown origin) expressed in Dox-inducible cells; format: cell-based
[3] = molecular target: T2, Glutamate NMDA receptor; GRIN1/GRIN2A (Homo sapiens, UniProt Q05586+Q12879); assay: Positive allosteric modulation of GluN1/GluN2A NMDAR (unknown origin) expressed in Dox-inducible cells at 125 uM measured every 5 mins by BD calcium indicator dye based-fluorescence analysis in presence of glutamate/glycine; format: cell-based
Outline: (§1)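 GluN2A-containing NMDAR cell line, harvested, seeded, doxycycline 2 µg/mL overnight with 500 µM ketamine for protection, then washed and loaded with calcium dye for 50 min. Compound added at 2x concentration in 2x EC30 Glu (EC30 set daily from Glu dose-response); saturating Gly throughout; fluorescence recorded over 5 min.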

Glutamate receptor 2 [4] = molecular target: T1, Glutamate receptor 2; assay: Positive allosteric modulation of human GluA2 AMPAR flip isomer expressed in Dox-inducible cells at 125 uM measured every 5 mins by BD calcium indicator dye based-fluorescence analysis in presence of glutamate; format: cell-based
Glutamate receptor 2 [5] = molecular target: T1, Glutamate receptor 2; assay: Positive allosteric modulation of human GluA2 AMPAR flop isomer expressed in Dox-inducible cells measured every 5 mins by BD calcium indicator dye based-fluorescence analysis in presence of glutamate; format: cell-based
[6] = molecular target: T2, Glutamate NMDA receptor; GRIN1/GRIN2A; assay: Positive allosteric modulation of GluN1/GluN2A NMDAR (unknown origin) expressed in Dox-inducible cells measured every 5 mins by BD calcium indicator dye based-fluorescence analysis in presence of glutamate/glycine; format: cell-based; outline: as §1
Glutamate receptor 2 [7] = molecular target: T1, Glutamate receptor 2; assay: Positive allosteric modulation of human GluA2 AMPAR flip isomer expressed in Dox-inducible cells measured every 5 mins by BD calcium indicator dye based-fluorescence analysis in presence of glutamate; format: cell-based
[8] = molecular target: T2, Glutamate NMDA receptor; GRIN1/GRIN2A; assay: Positive allosteric modulation of GluN1/GluN2A NMDAR (unknown origin) expressed in CHO cells assessed as slowing of deactivation kinetics at 100 uM by whole-cell voltage clamp electrophysiological analysis; format: cell-based
Outline: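 Automated patch clamp of CHO cells expressing GluN1/GluN2A; sealed in high Mg2+ buffer, recorded whole-cell in zero Mg2+. Preincubation with PAM at 100 µM (or DMSO) plus 100 µM glycine for several minutes, then rapid switch to 100 µM glutamate and back. Tau from monoexponential fit of current decay; fold deactivation = PAM tau / vehicle tau.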

[9] = molecular target: Glutamate NMDA receptor; GRIN1/GRIN2B (Homo sapiens) (UniProt Q05586+Q13224); assay: Positive allosteric modulation of GluN1/GluN2B NMDAR (unknown origin) expressed in Dox-inducible cells at 125 uM measured every 5 mins by BD calcium indicator dye based-fluorescence analysis in presence of glutamate/glycine; format: cell-based
Outline: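 Doxycycline-induced (2 µg/mL, overnight, 500 µM ketamine) GluN2B-containing NMDAR cells, loaded with calcium dye for 50 min; compound added at 2x in 2x EC30 Glu, with saturating Gly; fluorescence recorded over 5 min. Max potentiation at 125 µM reported where no EC50 obtained; 30% denotes baseline (EC30 Glu).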

[10] = Plasma protein binding in mouse; format: ADME, cell-free; settings: read-out: PPB (converted)
[11] = Oral bioavailability in mouse at 10 mg/kg; format: ADME, organism-based; settings: in vivo
Plasma = assay: Fraction unbound in mouse plasma at 10 mg/kg, po measured at 1 hr; format: ADME, organism-based; settings: in vivo
[12] = molecular target: Ionotropic glutamate receptor NMDA 1/2D (Homo sapiens, UniProt O15399+Q05586); assay: Positive allosteric modulation of GluN1/GluN2D NMDAR (unknown origin) expressed in Dox-inducible cells by BD calcium indicator dye based-fluorescence analysis in presence of glutamate/glycine
Ionotropic glutamate receptor NMDA 1/2D, sequence (O15399 whole entry, other chains not shown): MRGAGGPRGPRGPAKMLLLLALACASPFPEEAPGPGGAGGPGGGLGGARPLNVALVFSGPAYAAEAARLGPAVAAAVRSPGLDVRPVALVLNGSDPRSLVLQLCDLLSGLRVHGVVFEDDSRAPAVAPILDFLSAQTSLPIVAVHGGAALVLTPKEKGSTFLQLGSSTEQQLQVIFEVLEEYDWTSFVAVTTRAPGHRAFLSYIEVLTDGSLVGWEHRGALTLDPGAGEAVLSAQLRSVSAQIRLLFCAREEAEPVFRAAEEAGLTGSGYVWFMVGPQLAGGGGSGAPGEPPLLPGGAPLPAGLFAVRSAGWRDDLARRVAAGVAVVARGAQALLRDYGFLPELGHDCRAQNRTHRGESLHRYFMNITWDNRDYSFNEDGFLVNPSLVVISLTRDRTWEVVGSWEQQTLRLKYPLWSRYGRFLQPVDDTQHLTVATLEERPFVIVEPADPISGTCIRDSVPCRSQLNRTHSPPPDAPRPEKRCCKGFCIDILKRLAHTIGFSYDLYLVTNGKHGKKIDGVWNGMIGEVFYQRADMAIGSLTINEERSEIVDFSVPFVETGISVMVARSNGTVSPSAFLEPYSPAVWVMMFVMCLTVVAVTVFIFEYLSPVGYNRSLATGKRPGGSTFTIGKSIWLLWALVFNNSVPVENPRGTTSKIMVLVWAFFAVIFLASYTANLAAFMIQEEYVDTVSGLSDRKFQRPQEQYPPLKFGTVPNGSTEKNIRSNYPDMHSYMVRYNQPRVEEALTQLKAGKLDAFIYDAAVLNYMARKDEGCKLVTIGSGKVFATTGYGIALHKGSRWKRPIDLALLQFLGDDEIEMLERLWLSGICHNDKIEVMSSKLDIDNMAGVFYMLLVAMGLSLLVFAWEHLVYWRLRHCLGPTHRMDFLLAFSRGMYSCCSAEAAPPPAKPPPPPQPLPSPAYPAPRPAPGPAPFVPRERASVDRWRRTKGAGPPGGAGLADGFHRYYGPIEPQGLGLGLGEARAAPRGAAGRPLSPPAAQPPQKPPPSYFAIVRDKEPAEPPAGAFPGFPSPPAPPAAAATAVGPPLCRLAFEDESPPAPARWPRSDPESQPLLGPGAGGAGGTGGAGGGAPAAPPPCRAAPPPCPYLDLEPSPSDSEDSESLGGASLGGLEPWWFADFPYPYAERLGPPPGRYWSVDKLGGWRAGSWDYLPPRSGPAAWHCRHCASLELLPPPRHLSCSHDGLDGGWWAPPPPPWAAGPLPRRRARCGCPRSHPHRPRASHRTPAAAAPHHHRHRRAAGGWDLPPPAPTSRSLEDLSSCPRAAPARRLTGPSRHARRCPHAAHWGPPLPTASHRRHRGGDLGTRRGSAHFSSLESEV

[13] = Protein binding in mouse brain; format: ADME, tissue-based; settings: read-out: PB (converted)
[14] = molecular target: Ionotropic glutamate receptor NMDA 1/2C (Homo sapiens, UniProt Q05586+Q14957); assay: Positive allosteric modulation of GluN1/GluN2C NMDAR (unknown origin) expressed in Dox-inducible cells by BD calcium indicator dye based-fluorescence analysis in presence of glutamate/glycine
Ionotropic glutamate receptor NMDA 1/2C, sequence (Q14957 whole entry, other chains not shown): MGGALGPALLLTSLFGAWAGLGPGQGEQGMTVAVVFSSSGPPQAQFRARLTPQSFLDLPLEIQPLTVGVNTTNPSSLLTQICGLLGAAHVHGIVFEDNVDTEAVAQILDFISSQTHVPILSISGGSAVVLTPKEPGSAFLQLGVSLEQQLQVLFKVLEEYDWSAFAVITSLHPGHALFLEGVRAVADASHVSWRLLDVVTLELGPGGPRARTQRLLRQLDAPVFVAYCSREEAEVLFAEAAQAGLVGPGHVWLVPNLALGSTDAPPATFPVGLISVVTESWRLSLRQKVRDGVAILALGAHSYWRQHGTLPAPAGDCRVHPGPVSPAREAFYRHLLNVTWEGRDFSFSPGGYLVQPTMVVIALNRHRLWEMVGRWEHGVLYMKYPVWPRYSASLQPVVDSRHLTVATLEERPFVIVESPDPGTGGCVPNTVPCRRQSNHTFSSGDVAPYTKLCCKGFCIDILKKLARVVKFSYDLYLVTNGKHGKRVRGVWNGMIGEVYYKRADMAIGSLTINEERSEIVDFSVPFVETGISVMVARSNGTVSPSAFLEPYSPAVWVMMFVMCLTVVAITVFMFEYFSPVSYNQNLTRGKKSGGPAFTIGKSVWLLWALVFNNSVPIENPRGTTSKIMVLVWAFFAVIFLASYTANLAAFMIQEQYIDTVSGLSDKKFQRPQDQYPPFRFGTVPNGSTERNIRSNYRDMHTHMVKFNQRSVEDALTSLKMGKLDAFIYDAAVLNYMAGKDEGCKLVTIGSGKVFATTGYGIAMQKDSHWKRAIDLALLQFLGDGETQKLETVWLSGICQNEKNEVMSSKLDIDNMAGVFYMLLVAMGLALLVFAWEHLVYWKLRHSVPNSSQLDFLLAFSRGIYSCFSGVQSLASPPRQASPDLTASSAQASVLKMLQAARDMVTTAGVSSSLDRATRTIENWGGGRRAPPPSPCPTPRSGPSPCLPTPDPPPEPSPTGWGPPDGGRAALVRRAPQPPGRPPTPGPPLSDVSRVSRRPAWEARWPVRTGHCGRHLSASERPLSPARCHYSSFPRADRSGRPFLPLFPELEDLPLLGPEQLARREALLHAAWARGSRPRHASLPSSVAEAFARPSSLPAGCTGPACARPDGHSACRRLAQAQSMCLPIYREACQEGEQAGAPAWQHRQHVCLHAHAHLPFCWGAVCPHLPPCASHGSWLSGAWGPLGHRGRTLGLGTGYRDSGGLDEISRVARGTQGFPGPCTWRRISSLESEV

[15] = Half life in mouse at 0.3 mg/kg, iv; format: ADME, organism-based; settings: in vivo
[16] = Blood clearance in mouse at 0.3 mg/kg, iv; format: ADME, organism-based
[17] = molecular target: T2, Glutamate NMDA receptor; GRIN1/GRIN2A; assay: Positive allosteric modulation of GluN1/GluN2A NMDAR (unknown origin) expressed in CHO cells assessed as slowing of deactivation kinetics at 10 uM by whole-cell voltage clamp electrophysiological analysis; format: cell-based
Homo sapiens [18] = species on record: Homo sapiens; assay: Selectivity ratio of EC50 for human GluA2 AMPAR flip isomer to EC50 for GluN1/GluN2A NMDAR (unknown origin) expressed in Dox-inducible cells; format: cell-based
[19] = Lipophilicity, logD of the compound at pH 7.4; format: physicochemical; settings: buffer

Row | Compound | efflux ratio (human MDR1 (P-gp)) | %max (Glutamate receptor 2 [1]) [%] | %max [3] [%] | %max (Glutamate receptor 2 [4]) [%] | EC50 (Glutamate receptor 2 [5]) [µM] | EC50 [6] [µM] | EC50 (Glutamate receptor 2 [7]) [µM] | also measured
1 | CCN(Cc1cc(=O)n2c(C(C)=O)c(C)sc2n1)c1ccc(F)cc1 | 1.1 | 55 | 173 | 13 | 9.4 | 0.088 | – | Ratio EC50 (Homo sapiens [2]): 100
2 | C=C(C)c1c(C)sc2nc(CN(CC)c3ccc(F)cc3)cc(=O)n12 | – | 22 | 143 | 75 | 13 | 0.06 | 43.1 | Ratio EC50 (Homo sapiens [2]): > 100
3 | CCNC(=O)c1c(C)sc2nc(COc3ccc(F)cc3)cc(=O)n12 | 2 | 15 | 77 | 11 | – | 8.5 | – | Activity [8]: inactive
4 | CCCCc1nn2c(=O)cc(CN(CC)c3ccccc3)nc2s1 | – | 71 | 91 | 51 | 23.7 | 9.34 | 35.2 | %max [9]: 40%
5 | CCN(Cc1cc(=O)n2c(C(C)O)c(C)sc2n1)c1ccc(F)cc1 (racemic) | 0.6 | 30 | 154 | 37 | 5.5 | 0.183 | 32.3 | –
6 | N#C[C@@H]1C[C@H]1c1c(C(F)(F)F)sc2nc(Cn3nc(C(F)(F)F)cc3Cl)cc(=O)n12 | 1.1 | 88 | – | 84 | 5.5 | 0.021 | 9.1 | fraction unbound [10]: 0.06; bioavailability [11]: 24%; Cp(f) (Plasma): 17 nM; EC50 [12]: 6.2 µM; fraction unbound [13]: 0.014; EC50 [14]: 7.4 µM; half-life [15]: 4 h; clearance [16]: 26 mL/min/kg
7 | CCN(Cc1cc(=O)n2c(N3CCOCC3)c(C)sc2n1)c1ccc(F)cc1 | 0.9 | 8 | 69 | 11 | 60.2 | 2.2 | 75.8 | –
8 | CCN(Cc1cc(=O)n2cc(C)sc2n1)c1ccc(F)cc1 | 1 | 93 | 150 | 95 | 0.245 | 0.312 | 0.252 | –
9 | CCN(Cc1cc(=O)n2c(C3CC3)c(C)sc2n1)c1ccc(F)cc1 | 0.8 | 31 | 168 | 35 | 9.8 | 0.394 | 34 | –
10 | Cc1sc2nc(Cc3cccc(C#N)c3F)cc(=O)n2c1C1CC1CO (racemic) | 3.6 | 23 | 160 | 38 | 1.1 | 0.9 | 32.6 | –
11 | CCNC(=O)c1c(C)sc2nc(CN(CC)c3ccc(F)cc3)cc(=O)n12 | 5.1 | 28 | 184 | 10 | – | 0.093 | – | Activity [17]: Active
12 | CCN(Cc1cc(=O)n2nc(C)sc2n1)c1ccccc1 | – | 95 | 150 | 84 | 2 | 1.9 | 7.5 | %max [9]: 35%
13 | CCNC(=O)c1c(C)sc2nc(Cn3nc(C(F)(F)F)cc3Cl)cc(=O)n12 | 11 | 16 | 120 | 8 | 73.2 | 0.436 | 37 | Ratio EC50 (Homo sapiens [18]): 100
14 | CCNC(=O)c1c(C)sc2nc(Cc3cccc(C(F)(F)F)c3F)cc(=O)n12 | 1.8 | 20 | 94 | 9 | 29.4 | 1.2 | 28.3 | –
15 | CCN(Cc1cc(=O)n2nc(C)sc2n1)c1ccc(F)cc1 | 1.4 | 99 | 150 | 92 | 0.83 | 0.9 | 3.3 | logD [19]: 2.9; %max [9]: 48%
16 | CCN(Cc1cc(=O)n2c(CCCO)c(C)sc2n1)c1ccc(F)cc1 | 1 | 45 | 169 | 37 | 1.5 | 0.183 | 33.2 | –
